Assay results published in ChEMBL document CHEMBL2384977, “Synthesis and biological evaluation of novel styryl benzimidazole derivatives as probes for imaging of neurofibrillary tangles in Alzheimer's disease” (Bioorg Med Chem, 2013).

Legend:
[1] = 1-Octanol-PBS buffer partition coefficient, log P of the compound at 0.37 MBq after 2 mins by gamma counting analysis; type: physicochemical
Brain = assay: Ratio of drug level in ddY mouse brain at 13.2 to 20.6 kBq, iv measured at 2 mins to drug level in ddY mouse brain at 13.2 to 20.6 kBq, iv measured at 60 mins; type: ADME, organism-based; details: in vivo
Summary of the method: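 Tail-vein injection of the 125I tracer (13.2–20.6 kBq, saline with ethanol) into male 5-week-old ddY mice. The ratio is brain uptake (%ID/g) at 2 min divided by brain uptake at 60 min, from groups of 5 animals.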

| logP at 2 min [1] | Ratio (Brain) | Structure (SMILES) |
| --- | --- | --- |
| 3.84 | 0.33 | CN(C)c1ccc(/N=N/c2nc3ccc([125I])cc3s2)cc1 |
| – | 0.33 | CNc1ccc(/N=N/c2nc3ccc([125I])cc3s2)cc1 |
